Measurements reported in PMC4210126 (ACS Chemical Neuroscience, 2014).

Tests used:
[1] = molecular target: human HAB TSPO (Homo sapiens, UniProt P30536); type: binding; settings: pKi – logD for human cerebellum HAB
[2] = Measurement of LogD; type: physicochemical; settings: n-octanol/sodium phosphate buffer, pH 7.4
Procedure, shortened: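 Partition of each carbon-11-labelled test compound between n-octanol and sodium phosphate buffer (pH 7.4), run at room temperature. Radioactivity distribution between the phases gives logD.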

Sequence of human HAB TSPO (P30536 whole entry): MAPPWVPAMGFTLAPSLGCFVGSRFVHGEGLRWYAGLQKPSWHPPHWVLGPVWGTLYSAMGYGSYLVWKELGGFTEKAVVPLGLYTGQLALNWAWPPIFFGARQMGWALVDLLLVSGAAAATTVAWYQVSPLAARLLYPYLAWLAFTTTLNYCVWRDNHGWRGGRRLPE

CCC(C)N(C)C(=O)c1cc2ccccc2c(-c2ccccc2Cl)n1 (centres unmarked) [Ligand 1]
LipE [1]: 4.37 | logD [2]: 3.97 ± 0.18
